High-throughput results as filed in PubChem BioAssay.
A selection: hits, their analogues and other compounds. The true share with any hit is near 2.3%.
TWEAK-Fn14 inh – TWEAK-Fn14 signaling inhibition | AID 1159606 | inhibition, % at 10 µM | TWEAK-stimulated Fn14 reporter cells, luciferase luminescence, 8 h | hit rate 2% among 360,000; in the data active = inhibition above about 50%
XiGFP reactiv – reactivates the inactive X chromosome in mouse fibroblasts; XiGFP mouse fibroblasts, % GFP-positive cells imaging, 3 d; cells co-treated with 5-aza-dC sensitizer; scaled so ellipticine positive control = 100%; activation, % at 7.58 µM; hit rate 0.055% among 360,000; AID 743238;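 active = mean normalized replicate activation at least 10% and every replicate at or above 10%; inconclusive = only one of the two criteria met; inactive = mean below 10% and not all replicates reach 10%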;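 note: 0% = median of on-plate neutral control wells and 100% = ellipticine 6 µM median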
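System: 68-5-11 XiGFP fibroblast line; Timing: 3 days compound exposure; Compound dosing: one concentration, pinned; Benchmarks: positive control ellipticine, 6 µM final; Buffer or medium: DMEM containing 5-aza-dC.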
FN deposition inh – fibronectin deposition inhibition. AH1F fibroblasts, Alexa488-fibronectin deposition fluorescence, overnight. inhibition, % at 12.6 µM. hit rate 0.086% among 350,000;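 active = mean inhibition across replicates of 30% or more, regardless of how many single replicates reach that level; inconclusive = mean under 30% yet at least half of replicates reach 30%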;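 note: positive control wells lacked labelled fibronectin entirely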
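Test system: AH1F fibroblast monolayer depositing Alexa488-labelled fibronectin into matrix. Input: 10000 cells per well. Technique: fluorescence, ex 485 nm, em 525 nm. Buffer or medium: DMEM plus 2% serum, read in PBS. Timing: 1 h cell adhesion before compound, then overnight fibronectin incubation. Compound: single dose, pinned. Read-out basis: inhibition from reduced deposited-fibronectin fluorescence.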
TROY NFkB inh – inhibitors of TROY-dependent NF-kB signaling; inhibition, % at 10 µM; hit rate 0.98% among 360,000; Q293 LMP1-TROYcd NF-kB luciferase reporter, 4 h; AID 1347056;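 active = compounds whose plate-normalised and pattern-corrected inhibition of the luciferase reporter signal at the single screening dose is 50% or more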
EWS-Fli block – blocks EWS/Fli oncoprotein-driven transcription; hit rate 0.67% among 350,000; AID 651661; inhibition, % at 12.6 µM; A673 NR0B1-luciferase reporter, viability-normalised;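 active = mean inhibition of at least 50% after viability correction, with every replicate also passing that limit; inconclusive = mean reaches 50% but only one of two replicates passes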;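 note: firefly luciferase signal divided by Alamar Blue viability fluorescence both relative to DMSO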
LGR2 antag – blocks bursicon-induced cAMP signaling via Drosophila LGR2; HEK293 LGR2, CRE-luciferase, bursicon-stimulated, 4 h; hit rate 0.35% among 380,000; inhibition, % at 9.99 µM; AID 720647;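 active = drop in luminescence signal, shown as inhibition above about 50% in the replicate tests, limit read from the data, passing the limit was not always enough; inconclusive = probably only some replicates passing the limit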;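 note: agonist challenge used bursicon conditioned medium at about half maximal strength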
The depositor's hits bear a star; ? = inconclusive; / = not tested or not shown.

SMILES	TWEAK-Fn14 inh	XiGFP reactiv	FN deposition inh	TROY NFkB inh	EWS-Fli block	LGR2 antag
C[C@H](CO)N1C[C@H](C)[C@H](CN(C)C(=O)c2cccc(F)c2)Oc2ncc(-c3ccccc3)cc2C1=O	/	0	34*	/	-6	7
Cc1ccccc1NC1=C/C(=N\S(=O)(=O)c2ccc(C(=O)O)cc2)c2ccccc2C1=O	93*	0	4	42	-21	-5
C[C@@H]1CN([C@H](C)CO)S(=O)(=O)c2ccc(-c3ccccc3)cc2O[C@@H]1CN(C)Cc1ccccn1	/	-1	-5	/	0	6
CC1(Cc2ccc(OC(F)(F)F)cc2)C(=O)Nc2ccc(S(=O)(=O)NC3CCCCC3)cc21 (stereo unspecified)	78*	0	-6	52*	6	?
COc1ccc(N=C2S/C(=C\c3ccc(OC(C)C(=O)O)c(OC)c3)C(=O)N2CCc2c[nH]c3ccccc23)cc1 (stereo unspecified)	39	0	-1	54*	9	13
C[C@H]1CN([C@@H](C)CO)C(=O)Cc2cc(NC(=O)CCN3CCOCC3)ccc2O[C@H]1CN(C)S(=O)(=O)c1ccc(F)cc1	/	0	/	/	-4	-3
Nc1cc2c3c(cccc3c1)C(=O)N(CCN1CCCC1)C2=O	-18	9	-9	-12	39	-19
Cc1cc(C(=O)COC(=O)CNC(=O)c2ccccc2)c(C)n1CC1CCCO1 (stereo unspecified)	60*	0	-1	5	-10	22
O=C(Nc1ccc2c(c1)OCO2)c1cnn2c(C(F)(F)F)cc(-c3ccco3)nc12	10	/	/	-9	/	/
Cc1ccc(S(=O)(=O)CCC(=O)OCC(=O)NC(=O)c2ccccc2)cc1	9	0	-2	-7	0	3
CC1(C(=O)NCc2ccc(F)c(F)c2)Cc2c(-c3cccc(C(N)=O)c3)ccnc2O1 (stereo unspecified)	-13	0	10	-12	21	-14
O=C(Nc1ccccc1F)N(CCCN1CCOCC1)Cc1cc2cc3c(cc2[nH]c1=O)OCCO3	14	/	/	58*	/	/
CN(C)C(=O)c1cccc(-c2ccc([C@@H]3[C@@H](C#N)N(C(=O)C4CCCC4)[C@@H]3CO)cc2)c1	/	0	3	/	-3	16
COc1ccc(CNC(=O)N2[C@H]3CC[C@@H]2C=C(c2ccc(F)cc2OCc2ccccc2)C3)cc1OC	43	0	/	21	-35	19
N#C/C(=C/c1ccco1)C(N)=S	10	0	-12	18	-5	-4
C[C@@H]1CCCCO[C@@H](CN(C)Cc2ccc(C(=O)Nc3ccccc3N)cc2)[C@@H](C)CN([C@H](C)CO)C(=O)c2cc(N(C)C)ccc2O1	/	1	/	/	/	/
COc1ccc(C)cc1N(CC(=O)Nc1cccc(N(C)S(C)(=O)=O)c1)S(C)(=O)=O	-20	/	32*	6	/	3
Cc1ccccc1NC(=O)CN1C(=O)S/C(=C\c2ccc(-c3cc(C(=O)O)ccc3C)o2)C1=O	-5	40*	-8	14	2	11
O=C(CCl)NC(Cc1ccccc1)c1ccccc1 (stereo unspecified)	53*	0	-2	-23	18	15
O=C(Cc1cccs1)NCC1CCCO1 (stereo unspecified)	51*	/	/	8	29	1
O=C(C[C@H]1C=C[C@@H](NS(=O)(=O)c2ccccc2)[C@@H](CO)O1)NCc1ccncn1	/	1	/	/	1	5
COc1ccc(-c2nsc3c(N4CCCCC4C)ncnc23)cc1 (stereo unspecified)	98*	0	-9	91*	83*	95*
Cc1noc(C)c1NC(=O)Nc1ccc2c(c1)C(=O)N([C@H](C)CO)C[C@H](C)[C@@H](CN(C)C(=O)NC1CCCCC1)OCCCC[C@H](C)O2	/	0	/	/	-10	3
O=C(O)c1cccc(NC(=S)N/N=C/c2ccccn2)c1	-43	0	1	-41	19	72*
CCCCN(c1ccccc1)c1ncnc(N)c1[N+](=O)[O-]	83*	/	/	36	-10	17
SMILES	TWEAK-Fn14 inh	XiGFP reactiv	FN deposition inh	TROY NFkB inh	EWS-Fli block	LGR2 antag
O=C(C[C@@H]1C=C[C@H](NC(=O)Cc2cccnc2)[C@H](CO)O1)Nc1ccc(-c2ccccc2)cc1	/	0	-7	/	-23	13
O=C(Nc1ccccc1)N1CCCc2ccccc21	8	/	/	-1	/	/
CCOC(=O)C1(CCCc2ccccc2)CCN(C2CCSCC2)CC1	55*	0	-1	2	17	3
C[N+](C)(CCOc1ccccc1)Cc1ccccc1 (tested in a mixture with another compound)	19	0	/	71*	/	-6
C[C@@H]1CN([C@@H](C)CO)C(=O)c2cc(NC(=O)Nc3cccc4ccccc34)ccc2O[C@H]1CN(C)S(=O)(=O)c1cn(C)cn1	/	0	/	/	7	7
CC1CCCN(c2sc(S(C)(=O)=O)nc2S(=O)(=O)c2ccc(Cl)cc2)C1 (stereo unspecified)	51*	0	6	19	/	24
O=C(C1CCN(c2ncnc3c2nc2n3CCCCC2)CC1)N1CCN(c2ccccc2F)CC1	-5	0	9	9	7	-7
COc1ccc(N/C=C2\CCOC2=O)cc1	9	/	-1	-16	/	/
Cc1noc(C)c1NC(=O)N(C)C[C@@H]1OCCCC[C@@H](C)Oc2ccc(NS(=O)(=O)c3ccccc3)cc2C(=O)N([C@@H](C)CO)C[C@H]1C	/	0	-10	/	-12	-12
O=C(/C=C/c1cccc(Br)c1)c1ccc2c(c1)OCO2	60*	0	-9	-1	/	-18
OCCN1CCN(Cc2cc(Cl)c3cccnc3c2O)CC1	-1	/	/	11	/	20
CCS(=O)(=O)Nc1ccc2c(c1)C(=O)N(C)C[C@@H](OC)[C@@H](C)CN(C(=O)C1CC1)[C@@H](C)CO2	/	0	-6	/	9	-1
COC(=O)C[C@@H]1C[C@H]2c3cc(NS(=O)(=O)c4ccc(OC)cc4)ccc3O[C@H]2[C@H](CO)O1	/	0	2	/	3	7
COc1ccc(CCNC(=O)c2cc3c(=O)n4ccccc4nc3n(CCCN3CCOCC3)c2=N)cc1	-3	0	9	-11	14	-4
COc1cccc(CNc2ncnc3cc(OC)c(OC)cc23)c1	5	/	/	9	/	2
C[C@H](CO)N1C[C@H](C)[C@@H](CN(C)Cc2ccncc2)Oc2ccc(NC(=O)Cc3cn(C)c4ccccc34)cc2C1=O	/	0	/	/	/	7
